Consider seven compounds from ChEMBL document CHEMBL5154888 (Eur J Med Chem, 2022).

Data set [1] concerns the target Glutamate NMDA receptor. The data set can be described thus: Inhibition of NMDA receptor in NMDA-stimulated rat cerebellar granule neurons assessed as measuring intracellular calcium concentration in presence of glycine by Fura2-AM dye based fluorescence assay. The format is cell-based. The note with it: cerebellar granule neurone.
Data set [2] has as its target Glutamate NMDA receptor; Grin1/Grin2a (Rattus norvegicus, UniProt P35439+Q00959). Briefly: Inhibition of eGFP-tagged rat GluN1-1a/GluN2A transfected in human tsA201 cells assessed as inhibition glutamate-induced current measured at -65 mV holding potential applied for 10 secs by whole-cell patch-clamp method. The format is cell-based.
In data set [3] the test system is Mus musculus. Briefly: Upregulation of calbindin D-28K levels in hippocampus of 5XFAD transgenic AD mouse model at 5 mg/kg, po by Western blot analysis. The format is functional, organism-based. An outline of the steps: (§1)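 5XFAD mice treated at 5 mg/kg/day for 4 weeks, n = 3–4 per group. Western blot quantifies GluN2A, PSD95, calbindin, p-Fyn/Fyn, p-GluN2B(Tyr1472)/GluN2B, and nuclear versus cytosolic p-CREB ratio. Values normalised to WT as 100%.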
Background: In western blotting, separated proteins are transferred to a membrane and probed.

Data set [4] concerns the target T1, Glutamate NMDA receptor; Grin1/Grin2a (Rattus norvegicus) (UniProt P35439+Q00959). Briefly: Inhibition of eGFP-tagged rat GluN1/GluN2A transfected in human tsA201 cells assessed as weighted time constant for blockade of glycine/NMDA-induced current at 10 uM at 1 sec by whole-cell patch-clamp method. The format is cell-based. Background: Patch clamp records ionic current or voltage across a cell membrane.

Data set [5] has as its system Caenorhabditis elegans. Briefly: Effect on locomotory activity in transgenic Caenorhabditis elegans CL2006 model of paralysis assessed as reduction in defective locomotion by measuring motor index at 0.1 to 10 uM by motor behaviour assay. The format is functional, organism-based. The settings on record: dose 0.1-10 µM. The method in brief: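 C. elegans CL2006 (constitutive human Aβ1–42), synchronised by hypochlorite and hatched as L1. Compounds in DMSO diluted into water, 1% DMSO final; tested at 0.1–10 μM. Treatment in liquid culture, 25–30 L1 worms per well with inactivated OP50, 4 days at 20 °C. Defective locomotion scored as motor index; N2 is the reference strain.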

In data set [6] the test system is Mus musculus. Briefly: Upregulation of PSD in hippocampus of 5XFAD transgenic AD mouse model at 5 mg/kg, po by Western blot analysis. The format is functional, organism-based. The method in brief:
as §1

The target of data set [7] is T1, Glutamate NMDA receptor; Grin1/Grin2a (Rattus norvegicus). Briefly: Inhibition of eGFP-tagged rat GluN1/GluN2A transfected in human tsA201 cells assessed as blockade of glycine/NMDA-induced current at 10 uM treated for 40 secs measured at +60 mV holding potential applied for 5 secs by whole-cell patch-clamp method relative to control. The settings on record: time 45.0 sec. The format is cell-based. The method in brief:
(§2)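 tsA201 cells transfected with rat GluN1, rat GluN2A and eGFP (0.5:1:1); dl-APV 200 μM added at transfection. Whole-cell recording at rt, held at −60 mV. Agonist is 100 μM NMDA + 10 μM glycine; blocker at 10 μM applied by piezo until steady state. A 5 s jump to +60 mV is made during block and again after blocker washout. Block is computed from steady-state current ratios, and recovery as current after removal over current before application.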

Data set [8] has the same target. The data set can be described thus: Inhibition of eGFP-tagged rat GluN1/GluN2A transfected in human tsA201 cells assessed as recovery of glycine/NMDA-induced current at 10 uM treated for 40 secs followed by application of +60 mV holding potential for 5 secs measured after 40 secs of compound removal by whole-cell patch-clamp method relative to control. The format is cell-based. The note with it: time 85.0 sec. An outline of the steps: as §2

Data set [9] has as its system Mus musculus. The data set can be described thus: Upregulation of phosphorylated-Fyn levels in hippocampus of 5XFAD transgenic AD mouse model at 5 mg/kg, po by Western blot analysis. The format is functional, organism-based. The method in brief:
as §1

In data set [10] the test system is Mus musculus. The data set can be described thus: Upregulation of phosphorylated-GluN2B levels at Tyr1472 residue in hippocampus of 5XFAD transgenic AD mouse model at 5 mg/kg, po by Western blot analysis. The format is functional, organism-based. The method in brief:
as §1

The target of data set [11] is T1, Glutamate NMDA receptor; Grin1/Grin2a (Rattus norvegicus). The data set can be described thus: Inhibition of eGFP-tagged rat GluN1/GluN2A transfected in human tsA201 cells assessed as blockade of glycine/NMDA-induced current at 10 uM treated for 40 secs measured at -60 mV holding potential after returning from +60 mV application for 5 secs by whole-cell patch-clamp method relative to control. The note with it: time 45.0 sec. The format is cell-based.

In data set [12] the test system is Mus musculus. Briefly: Recovery of cognitive function in 5XFAD transgenic AD mouse model assessed as short term memory by measuring increased discrimination index at 5 mg/kg/day, po for 4 weeks measured after 4 days of habituation by novel object recognition test. The format is functional, organism-based. The settings on record: time 32.0 day. The method in brief:
(§3)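 5XFAD mice, 6 months old, treated at 5 mg/kg/day for 4 weeks; n = 8–11 per group, with WT controls. Novel object recognition test: discrimination index from exploration time of novel versus familiar object, tested at 2 h (short-term) and 24 h (long-term).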

The test system of data set [13] is Caenorhabditis elegans. Briefly: Neuroprotective activity against transgenic Caenorhabditis elegans CL2355 assessed as A-beta aggregration-induced reversal of disrupted chemotaxis behaviour by measuring chemotaxis index at […] treated for 72 hrs followed by compound washout and odorant addition for 1 hr. The note with it: dose 1.5 µM. The format is functional, organism-based.

For data set [14], the system named is Mus musculus. Briefly: Recovery of cognitive function in 5XFAD transgenic AD mouse model assessed as long term memory by measuring increase in discrimination index at 5 mg/kg/day, po for 4 weeks measured after 5 days of habituation by novel object recognition test. The format is functional, organism-based. The note with it: time 33.0 day. The method in brief:
as §3

The target of data set [15] is T1, Glutamate NMDA receptor; Grin1/Grin2a (Rattus norvegicus). Briefly: Inhibition of eGFP-tagged rat GluN1/GluN2A transfected in human tsA201 cells assessed as weighted time constant for recovery of glycine/NMDA-induced current at 10 uM treated for 40 secs followed by application of +60 mV holding potential for 5 secs measured after 40 secs of compound removal by whole-cell patch-clamp method. The format is cell-based. The note with it: time 85.0 sec.

Data set [16] in a line: in vitro. The settings on record: PAMPA. On the technique in general: PAMPA measures passive passage across an artificial lipid membrane.

Molecules are shown by their SMILES. Activity calls are given as the source filed them. No cut-off for these calls is given here.

For the compound `COc1cc2c(cc1OC)C1CC3(C)CC2CC(N)(C1)C3`, the IC50 (in general, the concentration at which inhibition is half-maximal) in data set [1] was 517 µM.

Consider `CC12CC3CC(N)(CC(C1)c1cc([N+](=O)[O-])ccc13)C2` (centres undefined), for which, in [1], the IC50 worked out at 164 µM.

As to `CNC1(c2ccccc2Cl)CCCCC1=O` (centres undefined) [KETAMINE], the IC50 in [2] came to 1 µM.

Take `CN(C)C12CC3CC(C)(CC(C1)c1cc([N+](=O)[O-])ccc13)C2` (centres undefined): in data set [1], the IC50 amounted to 309 µM.

As for `CC(=O)c1ccc2c(c1)C1CC3(C)CC2CC(N)(C1)C3` (centres undefined), the IC50 in data set [1] worked out at 323 µM.

As for `CC12CC3CC(C)(C1)CC(N)(C3)C2`, the outcome in data set [3], in data set [5], in [6], in [9], in data set [10] and in data set [12] was Active. Also, the outcome in data set [13] and in data set [14] was Active. Moreover, in data set [4], the inhibition (as a rule, the relative decrease from the control value, in per cent) is “Active”. Besides, the inhibition in data set [7] was -3.9%; in data set [8], 93.6%; in [11] it was 86.2%. In data set [15], the TIME came out at 0.00178 h.

Take `CCn1cc(C(=O)O)c(=O)c2cc(F)c(N3CCNC(C)C3)c(F)c21` (centres undefined) [LOMEFLOXACIN]: the Papp (in general, a coefficient for how fast a substance crosses the barrier) in data set [16] is 0.86 ×10⁻⁶ cm/s.
